Screening data (PubChem BioAssay)
This is a sample that favours compounds with a hit; in the whole collection about 2.9% have one here.
IMP-1 inh: blocks Pseudomonas aeruginosa IMP-1 metallo-beta-lactamase. purified IMP-1, nitrocefin hydrolysis, epi-absorbance fluorescence. inhibition, % at 5.6 µM. hit rate 0.45% among 290,000;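 active = inhibition above the mean plus 3 SD of all compounds in the same screening run, cut at about 4.5% in these data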
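System: Purified IMP-1 | Read-out basis: Percent enzyme inhibition | Controls: IMP-1 with DMSO as 0%, enzyme-free DMSO as 100% | Replicates: One well per compound | Doses: 5.6 µM nominal single concentration | Detection: Epi-absorbance fluorescence, 480 nm excitation, 530 nm emission | Incubation: 25 °C, 15 min preincubation, 25 min reaction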
PolyA inh: yeast polyadenylation inhibition; hit rate 0.02% among 300,000; S. cerevisiae SKY197-pL101 polyadenylation reporter, beta-gal luminescence; efflux-impaired pdr1/pdr3 knockout yeast; score 100 = 6 SD above DMSO; AID 1875; activity score, % at 12 µM;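 active = lowest replicate activity score at least 50, where 100 means six control SD above control mean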;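 also: yeast exposed to compound for 9 h at 30 °C; higher score means more reporter readthrough which indicates perturbed polyadenylation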
NLRP3 yeast inh: inhibitors of NALP3 inflammasome in yeast; hit rate 0.39% among 330,000; inhibition, % at 10 µM; Yeast reconstituted NLRP3/ASC/caspase-1, beta-gal luminescence, 24 h;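 active = inhibition of 50% or more; inactive = inhibition below 50%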
NALP1 inh: blocks the NALP1 inflammasome reconstituted in yeast. hit rate 0.61% among 280,000. S. cerevisiae NALP1/ASC/caspase-1 growth, X-gal OD620, 72 h. inhibition, % at 10 µM; in the data active = inhibition mostly above about 24%, no sharp cut-off; inactive = mostly below about 32%
SUMO Mot1 rescue: inhibitors of SUMOylation pathway: yeast Mot1-301 growth rescue. S. cerevisiae Mot1-301 growth rescue, ATP luminescence, 38.5C; percent above DMSO median, 100 means doubled. growth rescue, % at 18.8 µM. hit rate 1% among 320,000. AID 2716;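 active = every valid replicate shows activation above 250% relative to neutral control wells; inactive = the rest, any valid replicate at or below 250%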
VIM-2 inh: inhibitors of Pseudomonas aeruginosa VIM-2 metallo-beta-lactamase; purified VIM-2, nitrocefin hydrolysis, epi-absorbance fluorescence; inhibition, % at 5.6 µM; hit rate 0.89% among 290,000;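 active = inhibition above the mean of all tested compounds plus 3 SD, cutoff set per screening run, cut at about 7.5% in these data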;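 also: red hydrolysis product quenches plate fluorescence so inhibitors raise well fluorescence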
A number is an active result.

Screening COc1ccc(CCNC(=O)c2cc3c(=O)n4cccc(C)c4nc3s2)cc1OC returned IMP-1 inh inactive, PolyA inh inactive, NLRP3 yeast inh inactive, NALP1 inh inactive, SUMO Mot1 rescue inactive and VIM-2 inh 10.1.
`C=C(CC)C(=O)c1ccc(OCC(=O)O)c(Cl)c1Cl` gave IMP-1 inh inactive, PolyA inh inactive, NLRP3 yeast inh inactive, NALP1 inh 78, SUMO Mot1 rescue inactive and VIM-2 inh inactive.
`COC(=O)c1cc(S(=O)(=O)N2CCN(c3ccc(C(C)=O)cc3)CC2)cn1C` gave IMP-1 inh inactive, PolyA inh inactive, NLRP3 yeast inh inactive, NALP1 inh inactive, SUMO Mot1 rescue inactive and VIM-2 inh inactive.
CN(CCNC(=O)CN1CCN(Cc2ccccc2Cl)C1=O)Cc1ccccc1 was read as IMP-1 inh inactive, PolyA inh inactive, NLRP3 yeast inh inactive, NALP1 inh 44.6, SUMO Mot1 rescue inactive and VIM-2 inh inactive.
`CC(=O)N1CCN(C(=O)c2cc(S(=O)(=O)N(C)Cc3ccccc3)ccc2Cl)CC1` gave NLRP3 yeast inh inactive.
`Cc1csc(SC(C)C(=O)Nc2ccccc2C)n1` (stereo not drawn) gave NLRP3 yeast inh inactive and SUMO Mot1 rescue inactive.
`FCCCOc1ccc(-c2ccnc(-c3ccccc3)n2)cc1` gave IMP-1 inh 5.1, PolyA inh inactive, NLRP3 yeast inh inactive, NALP1 inh inactive, SUMO Mot1 rescue inactive and VIM-2 inh inactive.
Screening CC(C)C1C(=O)CC(c2ccccc2)NC1c1ccccc1 (stereo not drawn) returned IMP-1 inh inactive, PolyA inh inactive, NLRP3 yeast inh inactive, NALP1 inh inactive, SUMO Mot1 rescue inactive and VIM-2 inh inactive.
For COc1cccc(CN2CC(C(=O)NCCOc3ccccc3)CCC2=O)c1 (stereo not drawn) the results were IMP-1 inh inactive, PolyA inh inactive, NLRP3 yeast inh inactive, NALP1 inh inactive, SUMO Mot1 rescue inactive and VIM-2 inh inactive.
Screening CN(C)c1ccc(N=C/C=C2/N(C)c3ccccc3C2(C)C)cc1 returned IMP-1 inh inactive, PolyA inh inactive, NALP1 inh 54 and VIM-2 inh inactive.
CCOC(=O)c1sc(NC(=O)CCN2C(=O)C3CCCCC3C2=O)cc1C (stereo not drawn) was read as NLRP3 yeast inh inactive and SUMO Mot1 rescue inactive.
`CC(c1ccco1)N(C(=O)c1ccccc1NS(=O)(=O)c1cccc([N+](=O)[O-])c1)c1ccccn1` (stereo not drawn) gave IMP-1 inh inactive, PolyA inh inactive, NLRP3 yeast inh inactive, NALP1 inh inactive, SUMO Mot1 rescue inactive and VIM-2 inh inactive.
Screening CCOC(=O)C1CCCN(C(=O)C2CCC(CNS(=O)(=O)c3ccc(NC(C)=O)cc3)CC2)C1 (stereo not drawn) returned IMP-1 inh inactive, PolyA inh inactive, NLRP3 yeast inh inactive, NALP1 inh inactive, SUMO Mot1 rescue 281.7 and VIM-2 inh inactive.
NC(=O)C1CCN(Cc2nc3cc(Cl)ccc3c(=O)[nH]2)CC1 was read as IMP-1 inh inactive, PolyA inh inactive, NLRP3 yeast inh inactive, NALP1 inh inactive, SUMO Mot1 rescue inactive and VIM-2 inh inactive.
Screening COc1ccc(NC(=O)CN(C)C(=O)Cc2ccsc2)cc1 returned IMP-1 inh 5.0, PolyA inh inactive, NLRP3 yeast inh inactive, NALP1 inh inactive, SUMO Mot1 rescue inactive and VIM-2 inh inactive.
`Cn1c(=O)c2sccc2n2c(CCCC(=O)NCc3cccnc3)nnc12` gave IMP-1 inh inactive, PolyA inh inactive, NLRP3 yeast inh inactive, NALP1 inh inactive, SUMO Mot1 rescue inactive and VIM-2 inh 11.0.
`OCCC1CN(Cc2cccc3nccnc23)CCN1Cc1ccc(F)cc1` (stereo not drawn) gave IMP-1 inh inactive, PolyA inh inactive, NLRP3 yeast inh inactive, NALP1 inh inactive, SUMO Mot1 rescue inactive and VIM-2 inh inactive.
Screening CCCCCN(C(=O)CCC(=O)OC(C)C(=O)Nc1cccc(C#N)c1)c1c(N)n(CCCC)c(=O)[nH]c1=O (stereo not drawn) returned PolyA inh inactive, NLRP3 yeast inh inactive and SUMO Mot1 rescue 303.
Screening O=C(OCC(=O)N1CCc2ccccc21)c1ccc([N+](=O)[O-])o1 returned NLRP3 yeast inh inactive and SUMO Mot1 rescue inactive.
`CCOc1ccc(N(C(C)C(=O)N2CCCCCC2)S(C)(=O)=O)cc1` (stereo not drawn) gave IMP-1 inh inactive, PolyA inh inactive, NLRP3 yeast inh inactive, NALP1 inh inactive, SUMO Mot1 rescue inactive and VIM-2 inh inactive.
N#CC(C(=O)NCc1ccccc1)c1nc2ccccc2nc1N1CCCC1 (stereo not drawn) was read as IMP-1 inh 8.2, PolyA inh inactive, NLRP3 yeast inh inactive, NALP1 inh inactive, SUMO Mot1 rescue inactive and VIM-2 inh inactive.
Screening COc1ccc(CCNc2nc(C)nc3c2oc2ccccc23)cc1OC returned IMP-1 inh inactive, PolyA inh inactive, NLRP3 yeast inh inactive, NALP1 inh inactive, SUMO Mot1 rescue inactive and VIM-2 inh inactive.
Screening CC(C)OCCCNC(=O)C1CC(=O)N(CCc2ccccc2)C1 (stereo not drawn) returned IMP-1 inh inactive, PolyA inh inactive, NLRP3 yeast inh inactive, NALP1 inh inactive, SUMO Mot1 rescue inactive and VIM-2 inh inactive.
Screening CCN(CCO)c1nc(SC)nc2c1sc1nc(-c3ccco3)c3c(c12)CCC3 returned IMP-1 inh 12, PolyA inh inactive, NLRP3 yeast inh inactive, NALP1 inh inactive, SUMO Mot1 rescue inactive and VIM-2 inh inactive.
Screening c1cc2c(cc1-c1csc(NNC3=NCCCCC3)n1)OCCO2 returned IMP-1 inh inactive, PolyA inh inactive, NLRP3 yeast inh inactive, NALP1 inh inactive, SUMO Mot1 rescue inactive and VIM-2 inh inactive.
CCCS(=O)(=O)N1CCC(C(=O)N2CCC(Cc3ccccc3)CC2)CC1 was read as IMP-1 inh inactive, PolyA inh inactive, NLRP3 yeast inh inactive, NALP1 inh inactive, SUMO Mot1 rescue inactive and VIM-2 inh inactive.
Screening COc1ccc(CNCC(O)(c2ccccc2)c2ccc(Cl)cc2)cc1 (stereo not drawn) returned IMP-1 inh inactive, PolyA inh inactive, NLRP3 yeast inh inactive, NALP1 inh 57, SUMO Mot1 rescue inactive and VIM-2 inh inactive.
O=C(N/N=C/c1cccc([N+](=O)[O-])c1)c1cc[n+](CCO)cc1 was read as IMP-1 inh inactive, PolyA inh inactive, NLRP3 yeast inh inactive, NALP1 inh inactive, SUMO Mot1 rescue inactive and VIM-2 inh inactive.
For O=C(CN1C(=O)C2CC=CCC2C1=O)Nc1ccc(S(=O)(=O)N2CCOCC2)cc1 (stereo not drawn) the results were IMP-1 inh inactive, PolyA inh inactive, NLRP3 yeast inh inactive, NALP1 inh inactive, SUMO Mot1 rescue 296.7 and VIM-2 inh inactive.
For CN1CCCN(Cc2nc(-c3cccc(C(F)(F)F)c3)no2)CC1 the results were IMP-1 inh inactive, PolyA inh inactive, NLRP3 yeast inh inactive, NALP1 inh inactive, SUMO Mot1 rescue inactive and VIM-2 inh inactive.
Screening CC(c1ccco1)N(C(=O)c1ccccc1NS(=O)(=O)c1cc([N+](=O)[O-])ccc1Cl)c1ccccn1 (stereo not drawn) returned IMP-1 inh inactive, PolyA inh inactive, NLRP3 yeast inh inactive, NALP1 inh inactive, SUMO Mot1 rescue 402 and VIM-2 inh inactive.
`COC(=O)c1cccc(NC(=O)CSc2nnc(C)o2)c1` gave IMP-1 inh 7.5, PolyA inh inactive, NLRP3 yeast inh inactive, NALP1 inh inactive, SUMO Mot1 rescue inactive and VIM-2 inh inactive.
